According to ChEMBL document CHEMBL1828626, “Thiazolyl N-benzyl-substituted acetamide derivatives: synthesis, Src kinase inhibitory and anticancer activities” (2011):
Active and inactive are the calls of the source. No cut-off for these calls is given here.

Legend:
NIH3T3 = experiment: Inhibition of constitutively active human c-SRC527F mutant-induced growth inhibition in mouse NIH3T3 cells after 3 days by MTT assay; format: cell-based
Method in brief: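 NIH3T3 cells carrying constitutively active human c-Src527F were seeded at 4500 cells/well in DMEM/10% FBS and left overnight. They were then exposed for 3 days at 37 °C to a 5-point 2-fold dilution series (n = 3). Growth % = (T−T0)/(C−T0) × 100; GI50 taken from curves.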

SYF = experiment: Inhibition of constitutively active human c-Src527F mutant-induced growth inhibition in src, yes and fyn-deficient mouse SYF cells after 2 days by MTT assay; format: cell-based
Method in brief: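 SYF cells (Src/Yes/Fyn knockout) re-expressing c-Src527F were plated at 3500 cells/well in DMEM/10% FBS overnight. Compound was added as a 5-point 2-fold serial dilution in triplicate for 2 days at 37 °C, 5% CO2. GI50 comes from growth % = (T−T0)/(C−T0) × 100, with T0 from day-zero wells.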

HT-29 = experiment: Antiproliferative activity against c-Src overexpressing human HT-29 cells at 50 uM after 24 to 72 hrs relative to control; format: functional
Method in brief: (§1)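 Cells cultured in EMEM (HT-29, BT-20) or RPMI (CCRF-CEM) with 10% FBS at 37 °C, 5% CO2. Seeded at 5000 cells/well and treated 72 h after seeding with 50 μM compound, in triplicate, for 24-72 h. CellTiter 96 AQueous One reagent added for 1 h; formazan A490. Survival is (treated − medium blank)/(untreated control − blank) × 100%.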

CCRF-CEM [1] = experiment: Antiproliferative activity against human CCRF-CEM cells at 50 uM after 72 hrs relative to control; format: functional; method in brief: as §1
BT-20 [2] = experiment: Antiproliferative activity against human BT20 cells at 10 uM after 72 hrs relative to control; format: functional, cell-based
Method in brief: (§2)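 BT-20 in EMEM or CCRF-CEM in RPMI, with 10% FBS, at 37 °C, 5% CO2. Seeded at 5000 cells/well and exposed 72 h after seeding to 10 μM agent, in triplicate. Readout is CellTiter 96 AQueous One, 1 h, A490. Growth is given as percent of untreated control after medium-blank subtraction.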

CCRF-CEM [3] = experiment: Antiproliferative activity against human CCRF-CEM cells at 10 uM after 72 hrs relative to control; format: functional, cell-based; method in brief: as §2
BT-20 [4] = experiment: Antiproliferative activity against human BT20 cells at 50 uM after 72 hrs relative to control; format: functional; method in brief: as §1

| SMILES | GI50 (NIH3T3) [µM] | GI50 (SYF) [µM] | Activity (HT-29) [%] | Activity (CCRF-CEM [1]) [%] | Activity (BT-20 [2]) | Activity (CCRF-CEM [3]) | Activity (BT-20 [4]) [%] |
| --- | --- | --- | --- | --- | --- | --- | --- |
| O=C(Cc1csc(-c2ccc(OCCN3CCOCC3)cc2)n1)NCc1ccc(Cl)c(Cl)c1 | 12.3 | 12.5 | 54 | 69 |  |  |  |
| O=C(Cc1csc(-c2ccc(OCCN3CCOCC3)cc2)n1)NCc1ccc(F)cc1 | 1.49 | 2.51 | 54 | 71 |  |  |  |
| COc1cccc2c1C(=O)c1c(O)c3c(c(O)c1C2=O)C[C@@](O)(C(=O)CO)C[C@@H]3O[C@H]1C[C@H](N)[C@H](O)[C@H](C)O1 |  |  |  |  | Active | Active |  |
| O=C(Cc1csc(-c2ccc(OCCN3CCOCC3)cc2)n1)NCc1ccccc1Cl | 7.93 | 13 |  | 30 |  |  | 30 |
| O=C(Cc1csc(-c2ccc(OCCN3CCOCC3)cc2)n1)NCc1ccccc1 | 1.34 | 2.3 |  | 30 |  |  | 30 |
| Cc1ccc(CNC(=O)Cc2csc(-c3ccc(OCCN4CCOCC4)cc3)n2)cc1 | 4.76 | 7.23 | 54 | 61 |  |  |  |
| O=C(Cc1ccc(-c2ccc(OCCN3CCOCC3)cc2)cn1)NCc1ccccc1 | 0.023 | 0.039 |  |  |  |  |  |
